Results as given in ChEMBL document CHEMBL1287651, “Synthesis and in vitro antibacterial activity of fluoroquinolone derivatives containing 3-(N'-alkoxycarbamimidoyl)-4-(alkoxyimino) pyrrolidines” (2010).
≈ marks a conversion by molar mass, not a printed value.

How the values were obtained:
Assay type in all cases: functional
Klebsiella pneumoniae [1] = assay: Antibacterial activity against Klebsiella pneumoniae 09-22 after 18 to 24 hrs by twofold serial dilution method
Procedure, shortened: (§1)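 MIC determined by the standard twofold serial dilution method on agar media, screening against Gram-positive and Gram-negative strains. Levofloxacin and gemifloxacin were run alongside as reference drugs.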

Enterococcus faecium [2] = assay: Antibacterial activity against Enterococcus faecium 08-2 after 18 to 24 hrs by twofold serial dilution method; procedure, shortened: as §1
[3] = test system: Staphylococcus epidermidis; assay: Antibacterial activity against methicillin-resistant Staphylococcus epidermidis 09-3 after 18 to 24 hrs by twofold serial dilution method
Procedure, shortened: (§2)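 Standard twofold serial agar dilution method on agar media for MIC determination. Screened against representative Gram-positive and Gram-negative strains. Levofloxacin and GMFX served as control drugs.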

[4] = test system: Staphylococcus epidermidis; assay: Antibacterial activity against methicillin-resistant Staphylococcus epidermidis 09-2 after 18 to 24 hrs by twofold serial dilution method; procedure, shortened: as §2
Escherichia coli [5] = assay: Antibacterial activity against Escherichia coli ATCC 25922 after 18 to 24 hrs by twofold serial dilution method; procedure, shortened: as §1
Pseudomonas aeruginosa [6] = assay: Antibacterial activity against Pseudomonas aeruginosa 09-33 after 18 to 24 hrs by twofold serial dilution method; procedure, shortened: as §1
[7] = test system: Staphylococcus epidermidis; assay: Antibacterial activity against methicillin-resistant Staphylococcus epidermidis 09-4 after 18 to 24 hrs by twofold serial dilution method; procedure, shortened: as §2
Pseudomonas aeruginosa [8] = assay: Antibacterial activity against Pseudomonas aeruginosa 09-32 after 18 to 24 hrs by twofold serial dilution method; procedure, shortened: as §1
Staphylococcus aureus [9] = assay: Antibacterial activity against methicillin-sensitive Staphylococcus aureus 08-2 after 18 to 24 hrs by twofold serial dilution method; procedure, shortened: as §2
[10] = test system: Staphylococcus epidermidis; assay: Antibacterial activity against methicillin-sensitive Staphylococcus epidermidis 09-6 after 18 to 24 hrs by twofold serial dilution method; procedure, shortened: as §2
[11] = test system: Staphylococcus epidermidis; assay: Antibacterial activity against methicillin-sensitive Staphylococcus epidermidis 09-3 after 18 to 24 hrs by twofold serial dilution method; procedure, shortened: as §2
Staphylococcus aureus [12] = assay: Antibacterial activity against methicillin-resistant Staphylococcus aureus 08-1 after 18 to 24 hrs by twofold serial dilution method; procedure, shortened: as §2
Enterococcus faecalis [13] = assay: Antibacterial activity against Enterococcus faecalis 08-10 after 18 to 24 hrs by twofold serial dilution method; procedure, shortened: as §1
Enterococcus faecium [14] = assay: Antibacterial activity against Enterococcus faecium 08-7 after 18 to 24 hrs by twofold serial dilution method; procedure, shortened: as §1
Escherichia coli [15] = assay: Antibacterial activity against Escherichia coli 08-21 after 18 to 24 hrs by twofold serial dilution method; procedure, shortened: as §1
Klebsiella pneumoniae [16] = assay: Antibacterial activity against Klebsiella pneumoniae 09-23 after 18 to 24 hrs by twofold serial dilution method; procedure, shortened: as §1
Streptococcus pneumoniae [17] = assay: Antibacterial activity against Streptococcus pneumoniae 08-4 after 18 to 24 hrs by twofold serial dilution method; procedure, shortened: as §1
Pseudomonas aeruginosa [18] = assay: Antibacterial activity against Pseudomonas aeruginosa 09-34 after 18 to 24 hrs by twofold serial dilution method; procedure, shortened: as §1
Pseudomonas aeruginosa [19] = assay: Antibacterial activity against Pseudomonas aeruginosa ATCC 27853 after 18 to 24 hrs by twofold serial dilution method; procedure, shortened: as §1
Klebsiella pneumoniae [20] = assay: Antibacterial activity against Klebsiella pneumoniae 09-21 after 18 to 24 hrs by twofold serial dilution method; procedure, shortened: as §1
Escherichia coli [21] = assay: Antibacterial activity against Escherichia coli 08-22 after 18 to 24 hrs by twofold serial dilution method; procedure, shortened: as §1
Pseudomonas aeruginosa [22] = assay: Antibacterial activity against Pseudomonas aeruginosa 09-35 after 18 to 24 hrs by twofold serial dilution method; procedure, shortened: as §1
Staphylococcus aureus [23] = assay: Antibacterial activity against Staphylococcus aureus ATCC […] after 18 to 24 hrs by twofold serial dilution method; procedure, shortened: as §1
Enterococcus faecalis [24] = assay: Antibacterial activity against Enterococcus faecalis 08-12 after 18 to 24 hrs by twofold serial dilution method; procedure, shortened: as §1
Streptococcus pneumoniae [25] = assay: Antibacterial activity against Streptococcus pneumoniae 08-2 after 18 to 24 hrs by twofold serial dilution method; procedure, shortened: as §1

SMILES	MIC (Klebsiella pneumoniae [1]) [µg/mL]	MIC (Enterococcus faecium [2]) [µg/mL]	MIC [3] [µg/mL]	MIC [4] [µg/mL]	MIC (Escherichia coli [5]) [µg/mL]	MIC (Pseudomonas aeruginosa [6]) [µg/mL]	MIC [7] [µg/mL]	MIC (Pseudomonas aeruginosa [8]) [µg/mL]	MIC (Staphylococcus aureus [9]) [µg/mL]	MIC [10] [µg/mL]	MIC [11] [µg/mL]	MIC (Staphylococcus aureus [12]) [µg/mL]	MIC (Enterococcus faecalis [13]) [µg/mL]	MIC (Enterococcus faecium [14]) [µg/mL]	MIC (Escherichia coli [15]) [µg/mL]	MIC (Klebsiella pneumoniae [16]) [µg/mL]	MIC (Streptococcus pneumoniae [17]) [µg/mL]	MIC (Pseudomonas aeruginosa [18]) [µg/mL]	MIC (Pseudomonas aeruginosa [19]) [µg/mL]	MIC (Klebsiella pneumoniae [20]) [µg/mL]	also measured
CO/N=C1\CN(c2nc3c(cc2F)c(=O)c(C(=O)O)cn3C2CC2)CC1/C(N)=N\O (stereo not given)	32 (≈ 76.5 µM)	> 128	1 (≈ 2.39 µM)	1 (≈ 2.39 µM)	128 (≈ 306 µM)	8 (≈ 19.1 µM)	2 (≈ 4.78 µM)	8 (≈ 19.1 µM)	1 (≈ 2.39 µM)	128 (≈ 306 µM)	128 (≈ 306 µM)	128 (≈ 306 µM)	> 128	> 128	> 128	> 128	2 (≈ 4.78 µM)	8 (≈ 19.1 µM)	4 (≈ 9.56 µM)	> 128	MIC (Escherichia coli [21]): > 128 µg/mL; MIC (Pseudomonas aeruginosa [22]): > 128 µg/mL; MIC (Staphylococcus aureus [23]): 1 µg/mL (≈ 2.39 µM); MIC (Enterococcus faecalis [24]): 4 µg/mL (≈ 9.56 µM); MIC (Streptococcus pneumoniae [25]): 2 µg/mL (≈ 4.78 µM)
CO/N=C1\CN(c2c(F)cc3c(=O)c(C(=O)O)cn(C4CC4)c3c2OC)CC1/C(N)=N\O (stereo not given)	1 (≈ 2.24 µM)	> 128	0.25 (≈ 0.559 µM)	0.5 (≈ 1.12 µM)	> 128	> 128	0.25 (≈ 0.559 µM)	32 (≈ 71.5 µM)	0.25 (≈ 0.559 µM)	0.25 (≈ 0.559 µM)	0.25 (≈ 0.559 µM)	0.25 (≈ 0.559 µM)	> 128	> 128	> 128	> 128	4 (≈ 8.94 µM)	> 128	16 (≈ 35.8 µM)	> 128	MIC (Escherichia coli [21]): > 128 µg/mL; MIC (Pseudomonas aeruginosa [22]): 32 µg/mL (≈ 71.5 µM); MIC (Staphylococcus aureus [23]): 0.25 µg/mL (≈ 0.559 µM); MIC (Enterococcus faecalis [24]): > 128 µg/mL; MIC (Streptococcus pneumoniae [25]): 4 µg/mL (≈ 8.94 µM)
CO/N=C1\CN(c2c(F)cc3c(=O)c(C(=O)O)cn(C4CC4)c3c2OC)CC1/C(N)=N\OC (stereo not given)	2 (≈ 4.33 µM)	> 128	0.25 (≈ 0.542 µM)	0.25 (≈ 0.542 µM)	128 (≈ 277 µM)	> 128	0.25 (≈ 0.542 µM)	128 (≈ 277 µM)	0.125 (≈ 0.271 µM)	0.25 (≈ 0.542 µM)	0.125 (≈ 0.271 µM)	0.25 (≈ 0.542 µM)	> 128	> 128	> 128	> 128	0.25 (≈ 0.542 µM)	> 128	64 (≈ 139 µM)	> 128	MIC (Escherichia coli [21]): > 128 µg/mL; MIC (Pseudomonas aeruginosa [22]): 128 µg/mL (≈ 277 µM); MIC (Staphylococcus aureus [23]): 0.125 µg/mL (≈ 0.271 µM); MIC (Enterococcus faecalis [24]): > 128 µg/mL; MIC (Streptococcus pneumoniae [25]): 8 µg/mL (≈ 17.3 µM)
CCO/N=C1\CN(c2nc3c(cc2F)c(=O)c(C(=O)O)cn3-c2ccc(F)cc2F)CC1/C(N)=N\OC (stereo not given)	32 (≈ 61.7 µM)	> 128	0.25 (≈ 0.482 µM)	0.125 (≈ 0.241 µM)	128 (≈ 247 µM)	> 128	0.25 (≈ 0.482 µM)	> 128	0.25 (≈ 0.482 µM)	0.25 (≈ 0.482 µM)	0.125 (≈ 0.241 µM)	0.25 (≈ 0.482 µM)	> 128	> 128	> 128	32 (≈ 61.7 µM)	32 (≈ 61.7 µM)	> 128	32 (≈ 61.7 µM)	0.25 (≈ 0.482 µM)	MIC (Escherichia coli [21]): > 128 µg/mL; MIC (Pseudomonas aeruginosa [22]): > 128 µg/mL; MIC (Staphylococcus aureus [23]): 0.25 µg/mL (≈ 0.482 µM); MIC (Enterococcus faecalis [24]): > 128 µg/mL; MIC (Streptococcus pneumoniae [25]): 32 µg/mL (≈ 61.7 µM)
